Data from ChEMBL document CHEMBL4480404, “Discovery of Lipophilic Bisphosphonates That Target Bacterial Cell Wall and Quinone Biosynthesis” (J Med Chem, 2019).
pIC50, pKd: −log10 of the molar value. Converted amounts (≈) assume the structure as drawn. The source made the active and inactive calls. The rule behind the calls is not given here.

Experiments:
[1] = Growth inhibition of HEK293 cells after 24 hrs by MTT assay; type: cell-based; details: human, read-out: ED50
Procedure, shortened: (§1)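 HEK293 cells in DMEM (4.5 g/L glucose) with 10% FBS and 1% penicillin-streptomycin, seeded at 10⁵ cells/mL. Inhibitor from 10 mM stock diluted threefold across 10 wells; 37 °C for 24 or 96 h.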

[2] = Lipophilicity, log D of the compound at pH 7.4; type: physicochemical; details: buffer
[3] = Inhibition of Escherichia coli OPPS using IPP as substrate
[4] = target: T1, Farnesyl pyrophosphate synthase (Homo sapiens, UniProt P14324); assay: Inhibition of human FPPS using IPP and GPP
T1 sequence (P14324 whole entry): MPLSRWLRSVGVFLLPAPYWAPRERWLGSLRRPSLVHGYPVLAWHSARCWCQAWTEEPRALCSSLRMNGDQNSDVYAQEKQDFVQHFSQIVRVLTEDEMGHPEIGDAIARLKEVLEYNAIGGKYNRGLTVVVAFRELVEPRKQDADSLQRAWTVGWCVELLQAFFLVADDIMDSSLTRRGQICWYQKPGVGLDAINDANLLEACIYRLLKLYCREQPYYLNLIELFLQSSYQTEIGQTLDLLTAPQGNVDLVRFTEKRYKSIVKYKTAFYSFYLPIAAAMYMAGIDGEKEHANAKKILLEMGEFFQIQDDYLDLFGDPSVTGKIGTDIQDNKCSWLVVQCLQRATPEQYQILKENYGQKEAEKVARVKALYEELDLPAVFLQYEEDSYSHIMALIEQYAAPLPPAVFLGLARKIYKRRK

Candida albicans = assay: microbe, parasite or virus in culture; type: functional; details: CAI-4, 12 h, read-out: ED50 (the source's name)
Staphylococcus aureus = assay: Antibacterial activity against Staphylococcus aureus Newman after 12 hrs; type: functional; details: read-out: ED50 (the source's name)
Procedure, shortened: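 Log-phase S. aureus culture in tryptic soy broth (OD600 ~0.3, then diluted 500-fold). Inhibitors two-fold serially diluted across 12 wells from a 100 µM–1 mM start; 37 °C, 200 rpm, 12 h; OD600 read for growth inhibition.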

Bacillus subtilis [5] = assay: Antibacterial activity against Bacillus subtilis (Ehrenberg) Cohn ATCC 6051 after 12 hrs; type: functional; details: (Ehrenberg) Cohn ATCC 6051, 12 h, read-out: ED50 (the source's name)
Procedure, shortened: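 Log-phase LB culture (grown to OD600 ~0.3, then diluted 500-fold) exposed to two-fold serial dilutions of inhibitor starting at 100 µM–1 mM across 12 wells; 37 °C, 200 rpm shaking, 12 h. OD600 read and ED50 fitted; duplicate or triplicate.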

Bacillus anthracis = assay: Antibacterial activity against Bacillus anthracis Sterne after 12 hrs; type: functional; details: read-out: ED50 (the source's name)
Bacillus subtilis [6] = assay: Antibacterial activity against Bacillus subtilis (Ehrenberg) Cohn ATCC 6051 in absence of fetal bovine serum after 12 hrs; type: functional; details: (Ehrenberg) Cohn ATCC 6051, 12 h, read-out: ED50 (the source's name)
Procedure, shortened: (§2)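 Log-phase B. subtilis diluted 500-fold into LB containing 0%, 4% or 10% fetal bovine serum. Inhibitor threefold serially diluted across 12 wells from a 100 µM–1 mM start; incubated 12 h at 37 °C with 200 rpm shaking; growth inhibition by OD600.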

Bacillus subtilis [7] = assay: Antibacterial activity against Bacillus subtilis (Ehrenberg) Cohn ATCC 6051 in presence of 10% fetal bovine serum after 12 hrs; type: functional; details: (Ehrenberg) Cohn ATCC 6051, 12 h, read-out: ED50 (the source's name); procedure, shortened: as §2
Bacillus subtilis [8] = assay: Antibacterial activity against Bacillus subtilis (Ehrenberg) Cohn ATCC 6051 assessed as growth inhibition in presence of HMBPP after 12 hrs; type: functional, organism-based; details: (Ehrenberg) Cohn ATCC 6051, 12 h
Procedure, shortened: (§3)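 Rescue format: log-phase B. subtilis in LB with rescue agent(s) at 50 µM each, alone or as pairwise combinations of UP, MK-4, FPP or HMBPP. Inhibitor diluted threefold across 12 wells from a 100 µM–1 mM start; 37 °C, 200 rpm, 12 h. Growth inhibition read as OD600; ED50-based fold-rescue; duplicate.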

Bacillus subtilis [9] = assay: Antibacterial activity against Bacillus subtilis (Ehrenberg) Cohn ATCC 6051 assessed as growth inhibition in presence of FPP after 12 hrs; type: functional, organism-based; details: (Ehrenberg) Cohn ATCC 6051, 12 h; procedure, shortened: as §3
Bacillus subtilis [10] = assay: Antibacterial activity against Bacillus subtilis (Ehrenberg) Cohn ATCC 6051 assessed as growth inhibition in presence of FPP and UP after 12 hrs; type: functional, organism-based; details: (Ehrenberg) Cohn ATCC 6051, 12 h; procedure, shortened: as §3
Bacillus subtilis [11] = assay: Antibacterial activity against Bacillus subtilis (Ehrenberg) Cohn ATCC 6051 assessed as growth inhibition in presence of HMBPP and MK4 after 12 hrs; type: functional, organism-based; details: (Ehrenberg) Cohn ATCC 6051, 12 h; procedure, shortened: as §3
Clostridioides difficile [12] = assay: Antibacterial activity against Clostridioides difficile ATCC 43255 after 48 hrs; type: functional; details: ATCC 43255, 48 h
Procedure, shortened: (§4)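 Grown anaerobically 48 h at 37 °C on brain heart infusion agar supplemented with yeast extract, L-cysteine, vitamin K1 and hemin. Inoculum set to a 0.5 McFarland standard, then diluted in supplemented BHI broth to ~5 × 10^5 CFU/mL. Broth dilution over 64–0.5 μM, incubated anaerobically 48 h at 37 °C. MIC read visually as lowest concentration inhibiting growth.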

Clostridioides difficile [13] = assay: Antibacterial activity against Clostridioides difficile ATCC 1870 after 48 hrs; type: functional; details: ATCC 1870, 48 h; procedure, shortened: as §4
[14] = Growth inhibition of HEK293 cells after 96 hrs by MTT assay; type: cell-based; details: human, read-out: ED50; procedure, shortened: as §1
[15] = target: T1, Farnesyl pyrophosphate synthase; assay: Inhibition of human FPPS using IPP and GPP as substrate
Procedure, shortened: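 Expressed HsFPPS at 0.15 μM with 50 μM IPP and 50 μM GPP, 25°C, in 20 mM HEPES pH 7.5, 150 mM NaCl, 500 μM MgCl2. Enzyme preincubated 30 min at room temperature with serially diluted compound. Continuous MESG/PNP phosphate-release read-out, with pyrophosphatase added. At least 3 runs on different days; pooled data fitted by nonlinear regression for IC50.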

Bacillus subtilis [16] = assay: Antibacterial activity against Bacillus subtilis (Ehrenberg) Cohn ATCC 6051 assessed as growth inhibition in presence of MK7 after 12 hrs; type: functional, organism-based
Bacillus subtilis [17] = assay: Antibacterial activity against Bacillus subtilis (Ehrenberg) Cohn ATCC 6051 assessed as growth inhibition in presence of decaprenyl phosphate after 12 hrs; type: functional, organism-based
[18] = Binding affinity to Staphylococcus aureus HepPPS

SMILES: CC(C)CCCC(C)CCn1cc[n+](CC(P(=O)([O-])O)P(=O)(O)O)c1 (stereo not given)
- GI50 at 24 h [1]: 420 µM

SMILES: CC(C)CCCC(C)c1cnc(NCC(P(=O)(O)O)P(=O)(O)O)s1 (stereo not given)
- logD ([2]; read-out: logD): -2.96

SMILES: CCCCCCCCCCOc1cccc(CC(O)(P(=O)(O)O)P(=O)(O)O)c1
- pIC50 [3]: 4.96
- pIC50 [4]: 3.26

SMILES: CCCCCCCCCCCCCCOc1cccc(O)c1C(=O)O
- EC50 (Candida albicans): > 50 µg/mL

SMILES: O=P([O-])(O)C(Cn1cc[n+](CCCc2ccc(F)c(F)c2)c1)P(=O)(O)O (stereo not given)
- EC50 (Staphylococcus aureus): 30 µg/mL (≈ 73.1 µM)
- EC50 (Bacillus subtilis [5]): > 100 µg/mL
- EC50 (Bacillus anthracis): > 100 µg/mL
- EC50 (Candida albicans): 2 µg/mL (≈ 4.88 µM)
- GI50 at 24 h [1]: 600 µM
- EC50 (Bacillus subtilis [6]): 26 µg/mL (≈ 63.4 µM)
- EC50 (Bacillus subtilis [7]): 38 µg/mL

SMILES: CCCCCCCCCCCc1ccc[n+](CC(P(=O)([O-])O)P(=O)(O)O)c1 (stereo not given)
- GI50 at 24 h [1]: 220 µM
- EC50 (Bacillus subtilis [7]): 2 µg/mL
- logD [2]: -4.07

SMILES: CC(C)CCCC(C)CCCn1cc[n+](CC(P(=O)([O-])O)P(=O)(O)O)c1 (stereo not given)
- GI50 at 24 h [1]: 440 µM
- logD [2]: -5.65

SMILES: CC(C)CCCC(C)CCOc1ccc[n+](CC(P(=O)([O-])O)P(=O)(O)O)c1 (stereo not given)
- GI50 at 24 h [1]: 620 µM
- IC50 (Bacillus subtilis [8]): 2.1 µg/mL
- IC50 (Bacillus subtilis [9]): 3.5 µg/mL
- IC50 (Bacillus subtilis [10]): 8.9 µg/mL
- IC50 (Bacillus subtilis [11]): 8.9 µg/mL
- MIC (Clostridioides difficile [12]): 6.8 µg/mL (≈ 16.1 µM)
- MIC (Clostridioides difficile [13]): 6.8 µg/mL (≈ 16.1 µM)
- EC50 (Bacillus subtilis [6]): 1 µg/mL (≈ 2.36 µM)
- EC50 (Bacillus subtilis [7]): 1.7 µg/mL
- GI50 at 96 h [14]: 76 µM
- pIC50 [15]: 6.64
- pIC50 [4]: 6.64
- Activity (Bacillus subtilis [16]): Active
- Activity (Bacillus subtilis [17]): Active

SMILES: CC(C)CCCC(C)CCOc1ccnc(NC(P(=O)(O)O)P(=O)(O)O)c1 (stereo not given)
- GI50 at 24 h [1]: 1300 µM
- logD ([2]; read-out: logD): -1.63

SMILES: CC(C)=CCC/C(C)=C/CC/C(C)=C/COP(=O)(O)OP(=O)(O)O [FARNESYL DIPHOSPHATE]
- pKd [18]: 4.46

SMILES: CC(C)CCCC(C)CCc1cnc(NCC(P(=O)(O)O)P(=O)(O)O)s1 (stereo not given)
- logD ([2]; read-out: logD): -2.12

SMILES: CC(C)CCCC(C)CCOc1cc(NCC(P(=O)(O)O)P(=O)(O)O)ccn1 (stereo not given)
- GI50 at 24 h [1]: 1200 µM
- logD ([2]; read-out: logD): -3.1

SMILES: CC(C)CCCC(C)CCCc1cc[n+](CC(P(=O)([O-])O)P(=O)(O)O)cc1 (stereo not given)
- GI50 at 24 h [1]: 700 µM
- EC50 (Bacillus subtilis [6]): 2.3 µg/mL (≈ 5.46 µM)
- EC50 (Bacillus subtilis [7]): 78 µg/mL
- GI50 at 96 h [14]: > 1000 µM
- logD [2]: -4.71

SMILES: CC(C)CCCC(C)CCSc1cc[n+](CC(P(=O)([O-])O)P(=O)(O)O)cc1 (stereo not given)
- GI50 at 24 h [1]: 1000 µM
- logD [2]: -5.08

SMILES: CC(C)CCCC(C)CCCC(C)CCOc1ccc[n+](CC(P(=O)([O-])O)P(=O)(O)O)c1 (stereo not given)
- logD ([2]; read-out: logD): -3.48
